Measurements taken from ChEMBL document CHEMBL1145060, “Synthesis and evaluation of pharmacological properties of novel annelated 2,3-benzodiazepine derivatives” (2003).

Legend:
[1] = Anticonvulsant activity against Audiogenic seizures in DBA/2 mice was observed in clonic phase after intraperitoneal injection; type: functional; conditions: Mus musculus, ip
Procedure, shortened: (§1)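 Compound given intraperitoneally to DBA/2 mice 30 min before audiogenic seizure testing; clonic and tonic phases scored. ED50 (μmol/kg) with 95% confidence limits calculated by Litchfield and Wilcoxon.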

[2] = Anticonvulsant activity against Audiogenic seizures in DBA/2 mice was observed in tonic phase after intraperitoneal injection; type: functional; conditions: Mus musculus, ip; procedure, shortened: as §1
[3] = Anticonvulsant activity against PTZ induced seizures was observed in mice after intraperitoneal injection; type: functional; conditions: Mus musculus, ip
Procedure, shortened: (§2)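 Swiss mice dosed ip 45 min before seizure induction by maximal electroshock (MES) or pentylenetetrazole (PTZ). ED50 (μmol/kg) with 95% confidence limits by Litchfield and Wilcoxon method.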

[4] = Anticonvulsant activity against in MES was observed in mice after intraperitoneal injection; type: functional; conditions: Mus musculus, ip; procedure, shortened: as §2
[5] = Anticonvulsant activity against AMPA-induced seizures in DBA/2 mice was observed in clonic phase after intraperitoneal injection; type: functional, Mus musculus
Procedure, shortened: (§3)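 DBA/2 mice given compound intraperitoneally, then challenged with AMPA to induce seizures; clonic and tonic phases scored separately. ED50 (μmol/kg) with 95% confidence limits by Litchfield and Wilcoxon method.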

[6] = Anticonvulsant activity against Audiogenic seizures in DBA/2 mice was observed in clonic phase after pretreatment with Aniracetam; type: functional; conditions: Mus musculus
Procedure, shortened: (§4)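 Audiogenic seizure test in DBA/2 mice, clonic and tonic phases; aniracetam 50 nmol given icv 60 min before testing, together with ip compound. ED50 with 95% confidence limits by Litchfield and Wilcoxon method.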

[7] = Anticonvulsant activity against Audiogenic seizures in DBA/2 mice was observed in tonic phase after pretreatment with Aniracetam; type: functional; conditions: Mus musculus; procedure, shortened: as §4
[8] = Anticonvulsant activity against AMPA-induced seizures in DBA/2 mice was observed in tonic phase after intraperitoneal injection; type: functional; conditions: Mus musculus, ip; procedure, shortened: as §3
[9] = Mus musculus, ip, read-out: ED50

With COc1cc2c(cc1OC)C(c1ccc(Cl)cc1)=Nn1c(n[nH]c(=O)c1=O)C2 the ED50 [1] was 37.4 µmol/kg and the ED50 [2] was 33 µmol/kg.

Work on CC(=O)N1N=C(c2ccc(N)cc2)c2cc3c(cc2C[C@H]1C)OCO3 [TALAMPANEL] yielded an ED50 [3] of 56.3 µmol/kg, an ED50 [4] of 28.8 µmol/kg and an ED50 [2] of 9.7 µmol/kg. The ED50 [5, 9] was 44.2 µmol/kg.

Work on COc1cc2c(cc1OC)C(c1ccccc1)=Nn1c(n[nH]c(=O)c1=O)C2 yielded an ED50 [3] of 57.6 µmol/kg, an ED50 [4] of 36.6 µmol/kg and an ED50 [1] of 33.6 µmol/kg. For the same compound, the ED50 [2] was 17.9 µmol/kg.

COc1cc2c(cc1OC)C(c1ccc(Br)cc1)=Nn1c(n[nH]c(=O)c1=O)C2 showed an ED50 [1] of 76.6 µmol/kg and an ED50 [2] of 54.6 µmol/kg.

COc1cc2c(cc1OC)C(c1ccc(N)cc1)=Nn1c(n[nH]c(=O)c1=O)C2 showed an ED50 [1] of 59.3 µmol/kg and an ED50 [2] of 52.8 µmol/kg.

Compound COc1cc2c(cc1OC)C(c1ccc(Br)cc1)=Nn1c(O)nnc1C2 has an ED50 [3] of 13.8 µmol/kg, an ED50 [4] of 5.93 µmol/kg and an ED50 [1] of 3.65 µmol/kg. It also gave an ED50 [6] of 18.6 µmol/kg, an ED50 [7] of 7.87 µmol/kg and an ED50 [2] of 1.34 µmol/kg. For the same compound, the ED50 [5] was 17.7 µM/kg and the ED50 [5, 9] was 17.7 µmol/kg.

COc1cc2c(cc1OC)C(c1ccc(N)cc1)=NNC(=O)C2 showed an ED50 [1] of 15 µmol/kg, an ED50 [7] of 56.2 µmol/kg and an ED50 [8] of 25 µmol/kg.

COc1cc2c(cc1OC)C(c1ccc([N+](=O)[O-])cc1)=Nn1c(n[nH]c(=O)c1=O)C2 gave an ED50 [1] of 60 µmol/kg and an ED50 [2] of 25.7 µmol/kg.

With COc1cc2c(cc1OC)C(c1cccc(N)c1)=Nn1c(n[nH]c(=O)c1=O)C2 the ED50 [1] was 74.5 µmol/kg and the ED50 [2] was 57.7 µmol/kg.

With CC1=NN=C(c2ccc(N)cc2)c2cc3c(cc2C1)OCO3 [GYKI-52466] the ED50 [7] was 100 µmol/kg and the ED50 [5, 9] was 57.5 µmol/kg.

COc1cc2c(cc1OC)C(c1ccc(F)cc1)=Nn1c(n[nH]c(=O)c1=O)C2 showed an ED50 [3] of 63.2 µmol/kg, an ED50 [4] of 37.8 µmol/kg and an ED50 [1] of 39.2 µmol/kg. For the same compound, the ED50 [2] was 28 µmol/kg.

In the case of COc1cc2c(cc1OC)C(c1cccc([N+](=O)[O-])c1)=Nn1c(n[nH]c(=O)c1=O)C2, the ED50 [1] is reported as greater than 120 µmol/kg and the ED50 [2] is reported as 88.9 µmol/kg.

With COc1cc2c(cc1OC)C(c1ccc(Cl)cc1)=Nn1c(O)nnc1C2 the ED50 [3] was 33.1 µmol/kg, the ED50 [1] was 28.8 µmol/kg and the ED50 [6] was 87.8 µmol/kg. The ED50 [7] was 71.8 µmol/kg, the ED50 [2] was 14.1 µmol/kg and the ED50 [5] was 46.8 µM/kg. For the same compound, the ED50 [5, 9] was 46.8 µmol/kg.
